A selection: hits, their analogues and other compounds. The true share with any hit is near 3.1%.
UBC13 polyUb: blocks human UBC13 polyubiquitin chain formation | P61088 | TR-FRET | inhibition, % at 20 µM | 330,000 tested, 0.47% active | AID 485273; in the data active = inhibition above about 45%, passing the limit was not always enough
MEKK2wt PB1 HTS: raises or lowers MEK5 binding to wildtype human MEKK2 PB1 domain. bead flow cytometry, Alexa488-MEK5 binding to MEKK2 WT; actives lie on both sides. binding response (% of control), % at 10 µM. 290,000 tested, 1.1% active. AID 1531; in the data active = binding response below about 67% or above about 130%
PREPL inhibitor: inhibitors of human prolyl oligopeptidase-like enzyme PREPL; Q4J6C6; recombinant PREPL, fluorescence polarization activity-based probe; inhibition, % at 5.96 µM; 320,000 tested, 0.68% active; AID 2751; in the data active = inhibition above about 43%
MEKK3 PB1 HTS: modulators (inhibitors or enhancers) of MEK5 binding to human MEKK3 PB1 domain; Q99759; 290,000 tested, 1.4% active; bead-based flow cytometry, Alexa488-MEK5 binding to MEKK3; actives lie on both sides; 0 = blocked by unlabeled MEK5, 100 = vehicle; binding response (% of control), % at 10 µM;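 active = binding response more than 3 SD above or below the average of its plate-row segment, actives on both sides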;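 also: Alexa488 bead fluorescence after subtracting the streptavidin-only scavenger bead signal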
Apaf1 inhib: inhibitors of human Apaf-1 apoptosome; reconstituted apoptosome caspase-3 activity, DEVD-Rh110 fluorescence; O14727; 330,000 tested, 0.71% active; inhibition, % at 20 µM; active = inhibition of at least 40% at 20 µM
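System: Apoptosome proteins | Medium: Hepes pH 7.5 with detergent and BSA | Also added: Cytochrome c trigger plus (Z-DEVD)2-Rh110 caspase-3 substrate | Incubation: 30 min compound preincubation, 50 min activation, room temperature | Detection: Rhodamine 110 fluorescence at Ex 480/Em 540 nm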
MEKK2mut PB1 HTS: signal of MEK5 binding to mutant human MEKK2 PB1 domain; bead flow cytometry, Alexa488-MEK5 binding to MEKK2 mutant; percent response, % at 10 µM; 290,000 tested, 0.35% active; AID 1530; in the data active = percent response above about 24%, passing the limit was not always enough
MEKK2wt confirm: raises or lowers MEK5 binding to wildtype human MEKK2, retest. shares compounds with MEKK3 PB1 HTS. bead flow cytometry, Alexa488-MEK5 binding to MEKK2 WT; actives lie on both sides. binding response (% of control), % at 10 µM. 5,900 tested, 2.4% active; in the data active = binding response below about 16% or above about 210%; inactive = in between
MEKK2mut-MEK5: signal of MEK5 binding to mutant human MEKK2, retest; shares compounds with MEKK3 PB1 HTS; bead flow cytometry, Alexa488-MEK5 binding to MEKK2 mutant; percent response, % at 10 µM; 5,900 tested, 2% active; AID 1893; in the data active = percent response mostly above about 71%, no sharp cut-off; inactive = mostly below about 38%;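 also: higher means compound restores mutant binding toward wildtype level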
MEKK3 confirm: confirmation of inhibitors of MEK5 binding to human MEKK3; binding response (% of control), % at 10 µM; 5,900 tested, 1.8% active; AID 1894; shares compounds with MEKK3 PB1 HTS; bead flow cytometry, Alexa488-MEK5 binding to MEKK3; active compounds read low;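 active = binding response below 72% of control, or above a set upper limit, though filed actives all read lower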;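 also: lower values mean stronger disruption of MEK5 binding to MEKK3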
A number is an active result; i = inactive; nt = no result given; [ ] = another dose, or the depositor's remark.

SMILES	UBC13 polyUb	MEKK2wt PB1 HTS	PREPL inhibitor	MEKK3 PB1 HTS	Apaf1 inhib	MEKK2mut PB1 HTS	MEKK2wt confirm	MEKK2mut-MEK5	MEKK3 confirm
O=C(CN(c1cccc([N+](=O)[O-])c1)S(=O)(=O)c1ccccc1)N(Cc1ccccc1)Cc1ccccc1	i	i	i	137	i	i	i	i	i
CCCCCCN(C(=O)CCl)c1ccccc1	i	i	i	41[inhibitor]	i	i	i	i	i
c1ccc(C2=Nn3c(nnc3-c3n[nH]c4c3CCC4)SC2)cc1	i	i	i	i	i	i	nt	nt	nt
O=c1ccccn1Cc1ccccc1F	i	i	i	i	i	i	nt	nt	nt
COc1ccc(-c2nn(-c3ccccc3)cc2/C=C/C(=O)OCC(=O)Nc2ccccc2C#N)cc1	i	i	i	i	i	i	nt	nt	nt

Compound activity as filed in PubChem.
